Assay outcomes deposited in PubChem by several laboratories.
Only some compounds are listed: those with a hit (about 3.6% of all), similar ones and a draw of the others.
EBNA-1 inh – blocks EBNA-1 binding to DNA | EBNA-1 DNA binding, fluorescence polarization | inhibition, % at 14.8 µM | 300,000 tested, 0.34% active | AID 1950; in the data active = inhibition above about 28%
ZTA DNA inh – blocks Epstein-Barr virus ZTA, an EBNA-1 counter-screen; P03206; ZTA-DNA binding, fluorescence polarization; inhibition, % at 11 µM; 320,000 tested, 0.15% active; in the data active = inhibition above about 33%
Target sequence (P03206 whole entry, looked up): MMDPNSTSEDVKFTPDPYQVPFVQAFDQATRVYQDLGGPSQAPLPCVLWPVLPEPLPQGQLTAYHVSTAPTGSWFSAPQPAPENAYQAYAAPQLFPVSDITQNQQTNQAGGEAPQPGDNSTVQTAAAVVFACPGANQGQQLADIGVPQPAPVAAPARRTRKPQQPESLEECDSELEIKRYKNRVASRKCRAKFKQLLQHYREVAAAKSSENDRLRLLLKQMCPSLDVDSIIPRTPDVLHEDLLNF
FGF22 binding – shifts melting point of recombinant human FGF22; recombinant FGF22 thermal shift, SYPRO orange fluorescence; percent of sucrose octasulfate shift, DMSO zero; 340,000 tested, 1.5% active; activity (Tm shift, normalised), % at 9.99 µM;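 active = mean Tm shift, scaled 0 neutral to 100 positive control, at about 1.3% or above, every replicate too, limit read from the data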
Target sequence (Q9HCT0 whole entry, looked up): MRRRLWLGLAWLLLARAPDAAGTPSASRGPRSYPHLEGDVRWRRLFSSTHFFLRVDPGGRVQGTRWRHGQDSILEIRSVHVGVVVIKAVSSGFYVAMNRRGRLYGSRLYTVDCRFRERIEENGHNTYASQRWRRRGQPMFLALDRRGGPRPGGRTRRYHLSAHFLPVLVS
NR3A LBD binder – NR3A (human) ligand-binding domain modulation; NR3A LBD differential scanning fluorimetry, Tm shift; 0% = protein alone, 100% = glycine-bound protein; Tm shift relative to glycine control, % at 25 µM; 340,000 tested, 2.5% active; AID 1259313;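 active = melting temperature shift of at least 10% of the positive control shift, at one fixed dose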
NS3 helicase inh – inhibitors of Hepatitis C virus NS3 helicase; AID 1800; 290,000 tested, 0.56% active; NS3 helicase DNA unwinding, Cy5 molecular beacon fluorescence; inhibition, % at 10.9 µM;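 active = inhibition above the mean of all tested compounds plus 3 SD, set per campaign, cut at about 35% in these data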;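 also: 0% = DMSO wells and 100% = thioflavine S control wells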
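System: Hepatitis C virus NS3 helicase domain fragment enzyme | Reagent: Annealed dual-labelled DNA beacon duplex, ATP-started | Compound dosing: 10.9 µM single point, 0.8% DMSO | Incubation: 1 h reaction at 25 °C, ATP-initiated | Technique: Cy5 fluorescence | Evaluation: Percent inhibition from t60/t0 fluorescence ratio | Benchmarks: Low DMSO, high thioflavine S at 110 µM | Replication: Singlicate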
FID counter – fluorescent intercalator displacement, NS3 helicase counter-screen; DNA fluorescent intercalator displacement, fluorescence; inhibition, % at 7.9 µM; 290,000 tested, 0.17% active; in the data active = inhibition above about 37%;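 also: 0% = vehicle and 100% = reference compound; higher means more ethidium bromide displaced from hairpin DNA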
The depositor's hits bear a star; · = no result shown.

SMILES	EBNA-1 inh	ZTA DNA inh	FGF22 binding	NR3A LBD binder	NS3 helicase inh	FID counter
Nc1c(C(=O)NCCc2ccccc2)nnn1Cc1ccc(Br)cc1F	5.2	1.5	43.5*	-4.0	2.6	2.9
Cc1ccc(NC(=O)c2ccccc2)cc1C	-9.4	4.5	0.0	-1.0	·	·
COc1ccc(Nc2nc(-c3ccccc3)nc3ccccc23)cc1S(=O)(=O)N1CCOCC1	-7.5	10.8	0.2	10.7*	-7.3	-3.4
Cc1ccc(NC(=O)CC(NCC2CCCO2)C(=O)O)cc1C (configuration not stated)	-11.0	10.2	43.5*	-0.3	21.0	-0.8
COc1ccc(C(=O)/C=C/Nc2ccc(S(=O)(=O)Nc3cccc(C(C)=O)c3)cc2)cc1	14.8	3.7	·	13.5*	5.4	-7.7
CCCNS(=O)(=O)c1ccc(CCC(=O)NCCc2ccc(OC)c(OC)c2)cc1	7.1	11.2	43.5*	-1.5	8.1	-21.1
CCOc1ccc(C(=O)Nc2ccc(NC(=O)c3ccccc3)c(C)c2)cc1[N+](=O)[O-]	·	·	0.0	17.9*	-1.2	-8.1
Cn1c(=O)c2c(ncn2CC(O)CNc2ccc(Br)cc2)n(C)c1=O (configuration not stated)	0.7	-10.7	·	22.9*	-1.5	-6.7
CNC(=O)C[C@@H]1CC[C@H]2[C@@H](COc3ccc(NC(=O)C(C)C)cc3C(=O)N2C)O1	·	·	0.0	·	·	·
NC(=O)c1ccccc1NC(=O)Nc1cccc(Cl)c1	2.0	-20.1	·	28.1*	-18.4	6.0
COCCn1c(C)cc(C(=O)CSc2nc3ccccc3c(=O)n2Cc2ccco2)c1C	9.2	-3.6	-0.1	11.5*	6.2	-2.5
CC(=O)c1sc(-c2ccccn2)nc1C	-2.1	13.8	·	·	6.7	-0.7
C[C@H]1CN([C@@H](C)CO)C(=O)Cc2cc(NC(=O)Cc3cn(C)c4ccccc34)ccc2O[C@@H]1CN(C)C(=O)Nc1cccc2ccccc12	·	·	-0.2	·	·	·
CCOC(=O)CSc1ncc(-c2ccccc2)nn1	3.9	-5.8	·	37.3*	0.7	-3.4
C[C@H]1CN([C@@H](C)CO)C(=O)c2cc(C3=CCCCC3)cnc2O[C@@H]1CN(C)C(=O)NC1CCCC1	·	·	-0.1	·	·	·
O=C(CSc1ccc(-c2nc3ccccc3[nH]2)cn1)Nc1ccc(S(=O)(=O)N2CCCC2)cc1	10.4	18.4	·	28.5*	-16.3	-6.4
COc1cc(N=Nc2cccc(S(N)(=O)=O)c2)c2ccccc2c1N	-12.2	-14.0	0.0	12.9*	-2.4	13.7
C[C@H]1CN([C@@H](C)CO)C(=O)c2cc(C#CCN(C)C)cnc2O[C@H]1CN(C)C(=O)c1cccc(F)c1	·	·	-0.3	·	·	·
C[C@H](CO)N1C[C@H](C)[C@H](CN(C)C(=O)c2ccncc2)OCCCC[C@H](C)Oc2ccc(NS(=O)(=O)c3ccc(F)cc3)cc2C1=O	·	·	-0.3	·	·	·
O=[N+]([O-])c1ccc(N=Nc2ccc(O)c3ccccc23)cc1	·	·	·	19.8*	·	·
NC(=O)N/N=C/c1ccccc1OC(=O)c1ccccc1Br	-3.2	11.0	42.9*	-1.9	-0.6	-19.8
CN1C(=O)c2cc(NC(=O)C3CC3)ccc2OC[C@H]2O[C@H](CC(=O)NCCN3CCCC3)CC[C@@H]21	·	·	0.0	·	·	·
C[C@H]1CCCCO[C@H](CN(C)C(=O)C2CCCCC2)[C@@H](C)CN([C@@H](C)CO)C(=O)c2cc(NS(=O)(=O)c3ccc(F)cc3)ccc2O1	·	·	0.0	·	·	·
c1ccc(-c2noc(CN3CCCC(OCc4ccccn4)C3)n2)cc1 (configuration not stated)	2.7	-3.7	0.1	0.0	-10.2	60.3*
CCN(CC)S(=O)(=O)c1cccc(NC(=O)CC2CCCC2)c1	5.7	-0.4	0.3	-2.4	-5.3	-20.6
SMILES	EBNA-1 inh	ZTA DNA inh	FGF22 binding	NR3A LBD binder	NS3 helicase inh	FID counter
C[C@@H]1CN([C@@H](C)CO)C(=O)c2cccc(NS(=O)(=O)c3cn(C)cn3)c2O[C@@H]1CN(C)Cc1ccc(-c2ccccc2)cc1	·	·	-0.4	·	·	·
COc1ccc(C2(c3ccc(OC)cc3)NC(=O)N(CC(=O)NC(C)C)C2=O)cc1	5.1	-5.0	0.0	-2.3	-6.1	-33.2
O=C(Cc1c[nH]c2ccccc12)N1CCN(S(=O)(=O)c2ccc(F)cc2)CC1	·	·	0.4	·	·	·
O=C(NCc1ccc(F)cc1)c1ccc(S(=O)(=O)Nc2cccc(C(F)(F)F)c2)cc1	-10.1	7.9	·	28.6*	-34.2	-17.9
COc1ccc(Cl)cc1NC(=O)c1ccco1	9.9	9.6	·	-0.3	5.9	-9.3
COc1ccc(C=CC(=O)c2ccc(OC)c(OC)c2O)cc1OC	·	·	-0.1	2.2	·	·
CNS(=O)(=O)c1cccc(C(=O)OCC(=O)NC2CCCC(C)C2C)c1 (configuration not stated)	·	·	-0.2	0.4	·	·
O=C(NCc1ccc(Cl)cc1)c1ccccc1CCc1ccccc1	31.0*	-10.6	·	-0.7	-8.7	-16.9
